Columns and labels:
[1] = target: T1, UDP-glucuronosyltransferase 1A3 (Homo sapiens, UniProt P35503); assay: Activity of human UGT1A3 expressed in HEK293 cells assessed as enzyme-mediated compound formation per 2 x 10^5 cells treated with ketoprofen at 1 mM measured at 24 hrs by LC-MS/MS analysis; format: ADME, cell-based; details: hek293, 24 h, 1000 µM
T1 sequence (P35503 whole entry): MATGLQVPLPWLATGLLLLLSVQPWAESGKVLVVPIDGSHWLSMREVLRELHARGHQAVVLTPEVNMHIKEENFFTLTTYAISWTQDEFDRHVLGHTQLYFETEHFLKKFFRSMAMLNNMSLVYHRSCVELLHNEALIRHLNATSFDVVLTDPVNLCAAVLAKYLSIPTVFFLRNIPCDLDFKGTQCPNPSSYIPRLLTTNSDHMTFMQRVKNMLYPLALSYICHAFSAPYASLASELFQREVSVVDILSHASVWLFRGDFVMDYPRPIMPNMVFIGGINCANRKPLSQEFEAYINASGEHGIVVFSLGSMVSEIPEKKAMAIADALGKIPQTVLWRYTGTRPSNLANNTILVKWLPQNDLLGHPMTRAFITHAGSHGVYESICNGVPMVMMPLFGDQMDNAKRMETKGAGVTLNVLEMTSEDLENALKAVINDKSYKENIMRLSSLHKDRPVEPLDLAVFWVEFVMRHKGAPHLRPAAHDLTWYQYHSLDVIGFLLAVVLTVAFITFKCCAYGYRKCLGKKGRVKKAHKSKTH
How it was run: (§1)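 HEK293 stably expressing human UGT1A3 (G418-selected), 2 x 10^5 cells/well in 1 mL DMEM with 0.5% FBS, exposed immediately to drug for 6, 12 or 24 h; DMSO ≤0.1% final. Cells and medium separated by centrifugation, cell fraction resuspended in PBS; aliquots mixed 1:1 with methanol/acetic acid (100:1), spun, supernatant analysed by LC-MS/MS. Triplicate determinations, mean ± SD.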

Hepatocyte [2] = assay: Drug level in human hepatocytes assessed per 2 x 10^5 cells treated with ketoprofen at 1 mM measured at 6 hrs by LC-MS/MS analysis in absence of acyl glucuronidation inhibitor (-)-borneol; format: ADME, cell-based; details: 1000 µM
[3] = Drug level in cell culture medium treated with ketoprofen at 1 mM measured at 6 hrs by LC-MS/MS analysis in absence of acyl glucuronidation inhibitor (-)-borneol; format: physicochemical; details: 1000 µM
[4] = Drug level in cell culture medium treated with ketoprofen at 1 mM measured at 6 hrs by LC-MS/MS analysis in presence of acyl glucuronidation inhibitor (-)-borneol; format: physicochemical; details: 1000 µM
Nucleic Acid [5] = assay: Ratio of drug level in human hepatocytes to HEK293 cells expressing UGT1A3 treated with ketoprofen at 1 mM; format: ADME, cell-based, Hepatocyte; details: 1000 µM
How it was run: (§2)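 Acyl glucuronide in cell fraction (pmol/2 x 10^5 cells) by LC-MS/MS after 6 h exposure in human hepatocytes without (-)-borneol, set against HEK/UGT1A3 cells (2 x 10^5 cells/well, DMEM with 0.5% FBS) exposed to the same drug level; cells pelleted at 3000 x g, resuspended in PBS, extracted with methanol/acetic acid.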

[6] = target: T1, UDP-glucuronosyltransferase 1A3; assay: Activity of human UGT1A3 expressed in HEK293 cells assessed as enzyme-mediated compound formation in cell culture medium treated with ketoprofen at 1 mM measured at 6 to 24 hrs by LC-MS/MS analysis; format: ADME, cell-based; details: hek293, 1000 µM; how it was run: as §1
[7] = target: T1, UDP-glucuronosyltransferase 1A3; assay: Activity of human UGT1A3 expressed in HEK293 cells assessed as enzyme-mediated compound formation in cell culture medium treated with ketoprofen at 1 mM by LC-MS/MS analysis; format: ADME, cell-based; details: hek293, 1000 µM, TDE = time-dependent effect; how it was run: as §1
Hepatocyte [8] = assay: Drug level in human hepatocytes assessed per 2 x 10^5 cells treated with ketoprofen at 1 mM measured at 6 hrs by LC-MS/MS analysis in presence of acyl glucuronidation inhibitor (-)-borneol; format: ADME, cell-based; details: 1000 µM
[9] = target: T1, UDP-glucuronosyltransferase 1A3; assay: Activity of human UGT1A3 expressed in HEK293 cells assessed as enzyme-mediated compound formation per 2 x 10^5 cells treated with naproxen at 1 mM measured at 24 hrs by LC-MS/MS analysis; format: ADME, cell-based; details: hek293, 24 h, 1000 µM; how it was run: as §1
[10] = Drug level in cell culture medium treated with naproxen at 1 mM measured at 6 hrs by LC-MS/MS analysis in absence of acyl glucuronidation inhibitor (-)-borneol; format: physicochemical; details: 1000 µM
[11] = Drug level in cell culture medium treated with naproxen at 1 mM measured at 6 hrs by LC-MS/MS analysis in presence of acyl glucuronidation inhibitor (-)-borneol; format: physicochemical; details: 1000 µM
Nucleic Acid [12] = assay: Ratio of drug level in human hepatocytes to HEK293 cells expressing UGT1A3 treated with naproxen at 1 mM; format: ADME, cell-based, Hepatocyte; details: 1000 µM; how it was run: as §2
[13] = target: T1, UDP-glucuronosyltransferase 1A3; assay: Activity of human UGT1A3 expressed in HEK293 cells assessed as enzyme-mediated compound formation in cell culture medium treated with naproxen at 1 mM measured at 6 to 24 hrs by LC-MS/MS analysis; format: ADME, cell-based; details: hek293, 1000 µM; how it was run: as §1
[14] = target: T1, UDP-glucuronosyltransferase 1A3; assay: Activity of human UGT1A3 expressed in HEK293 cells assessed as enzyme-mediated compound formation in cell culture medium treated with naproxen at 1 mM by LC-MS/MS analysis; format: ADME, cell-based; details: hek293, 1000 µM, TDE = time-dependent effect; how it was run: as §1
Hepatocyte [15] = assay: Drug level in human hepatocytes assessed per 2 x 10^5 cells treated with naproxen at 1 mM measured at 6 hrs by LC-MS/MS analysis in presence of acyl glucuronidation inhibitor (-)-borneol; format: ADME, cell-based; details: 1000 µM
Hepatocyte [16] = assay: Drug level in human hepatocytes assessed per 2 x 10^5 cells treated with naproxen at 1 mM measured at 6 hrs by LC-MS/MS analysis in absence of acyl glucuronidation inhibitor (-)-borneol; format: ADME, cell-based; details: 1000 µM
[17] = target: T1, UDP-glucuronosyltransferase 1A3; assay: Activity of human UGT1A3 expressed in HEK293 cells assessed as enzyme-mediated compound formation per 2 x 10^5 cells treated with diclofenac at 0.1 mM measured at 24 hrs by LC-MS/MS analysis; format: ADME, cell-based; details: hek293, 24 h, 100 µM; how it was run: as §1
Hepatocyte [18] = assay: Drug level in human hepatocytes assessed per 2 x 10^5 cells treated with diclofenac at 0.1 mM measured at 6 hrs by LC-MS/MS analysis in absence of acyl glucuronidation inhibitor (-)-borneol; format: ADME, cell-based; details: 100 µM
[19] = Drug level in cell culture medium treated with diclofenac at 0.1 mM measured at 6 hrs by LC-MS/MS analysis in absence of acyl glucuronidation inhibitor (-)-borneol; format: physicochemical; details: 100 µM
[20] = Drug level in cell culture medium treated with diclofenac at 0.1 mM measured at 6 hrs by LC-MS/MS analysis in presence of acyl glucuronidation inhibitor (-)-borneol; format: physicochemical; details: 100 µM
[21] = target: T1, UDP-glucuronosyltransferase 1A3; assay: Activity of human UGT1A3 expressed in HEK293 cells assessed as enzyme-mediated compound formation in cell culture medium treated with diclofenac at 0.1 mM measured at 6 to 24 hrs by LC-MS/MS analysis; format: ADME, cell-based; details: hek293, 100 µM; how it was run: as §1
[22] = target: T1, UDP-glucuronosyltransferase 1A3; assay: Activity of human UGT1A3 expressed in HEK293 cells assessed as enzyme-mediated compound formation in cell culture medium treated with diclofenac at 0.1 mM by LC-MS/MS analysis; format: ADME, cell-based; details: hek293, 100 µM, TDE = time-dependent effect; how it was run: as §1
Hepatocyte [23] = assay: Drug level in human hepatocytes assessed per 2 x 10^5 cells treated with diclofenac at 0.1 mM measured at 6 hrs by LC-MS/MS analysis in presence of acyl glucuronidation inhibitor (-)-borneol; format: ADME, cell-based; details: 100 µM

SMILES: CC(C(=O)O[C@@H]1O[C@H](C(=O)O)[C@@H](O)[C@H](O)[C@H]1O)c1cccc(C(=O)c2ccccc2)c1 (stereo partly drawn)
- Drug metabolism [1]: 0.2 pmol
- Drug metabolism (Hepatocyte [2]): 6.8 pmol
- Drug metabolism [3]: 436.8 pmol/mL
- Drug metabolism [4]: 54.9 pmol/mL
- Ratio (Nucleic Acid [5]): 6
- Drug metabolism [6]: 6.3 pmol/mL
- Drug metabolism [7]: tde
- Drug metabolism (Hepatocyte [8]): 1.7 pmol

SMILES: COc1ccc2cc([C@H](C)C(=O)O[C@@H]3O[C@H](C(=O)O)[C@@H](O)[C@H](O)[C@H]3O)ccc2c1
- Drug metabolism [9]: 4.5 pmol
- Drug metabolism [10]: 1323.9 pmol/mL
- Drug metabolism [11]: 393.7 pmol/mL
- Ratio (Nucleic Acid [12]): 6
- Drug metabolism [13]: 137 pmol/mL
- Drug metabolism [14]: tde
- Drug metabolism (Hepatocyte [15]): 10.3 pmol
- Drug metabolism (Hepatocyte [16]): 33.6 pmol

SMILES: O=C(Cc1ccccc1Nc1c(Cl)cccc1Cl)O[C@@H]1O[C@H](C(=O)O)[C@@H](O)[C@H](O)[C@H]1O
- Drug metabolism [17]: 3.8 pmol
- Drug metabolism (Hepatocyte [18]): 59.6 pmol
- Drug metabolism [19]: 2816.1 pmol/mL
- Drug metabolism [20]: 610.5 pmol/mL
- Drug metabolism [21]: 104 pmol/mL
- Drug metabolism [22]: tde
- Drug metabolism (Hepatocyte [23]): 15.1 pmol

From ChEMBL document CHEMBL3526116, “Toxicological evaluation of acyl glucuronides of nonsteroidal anti-inflammatory drugs using human embryonic kidney 293 cells stably expressing human UDP-glucuronosyltransferase and human hepatocytes” (Drug Metab Dispos, 2011)
